System: MCF-7 (human breast cancer) cell line
Experiment: WST-1 assay, anticancer activity, breast cancer MCF-7
Format: cell-based
Conditions: MCF-7 cell line
Procedure, shortened: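 Cells were grown at 37 °C under 5 % CO2 and seeded at 1 × 10^4 cells/well in DMEM with 10 % FCS, streptomycin and penicillin. They were exposed to the test compound at 0–100 μg/mL for 72 h, then given WST-1 for 1 h. Absorbance was read at 450 nm against a background control, with a 600 nm reference. Values are means of at least two independent experiments run in triplicate.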

Structure (SMILES): CN(C)CCCN1c2ccccc2Sc2cccnc21 [Prothipendyl, 10-dimethylaminopropyl-1-azaphenothiazine]
- times less active than the most active diazaphenothiazines: 5-6 times

From paper PMC5075014 (Medicinal Chemistry Research, 2016)
